# Results reported in ChEMBL document CHEMBL5058577, “EUbOPEN Chemogenomics Library 2 (Multiplex)” (2022).
# Tested on: Fibroblast
# Test: Multiplex assay against human fibroblast
# Type: toxicity, cell-based
# Procedure, shortened: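 Live cells carried four stains from seeding: Hoechst33342, BioTracker Green Microtubule Cytoskeleton Dye, MitoTracker Red and Annexin V Alexa Fluor 680. They were imaged on a CQ1 microscope at 37°C and 5% CO2 after compound addition. Using CellPathfinder machine-learning gating, cells were split into Hoechst high-intensity objects or normal cells, normal cells into healthy, pyknosed or fragmented nuclei, and pyknosed cells into mitotic or apoptotic; tubulin, mitochondrial-mass and membrane-permeability phenotypes are per cents of healthy-nucleus cells.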
# [1] = 12 h, 1 µM, compound concentration 1 uM, replicate 1
# [2] = 12 h, 1 µM, compound concentration 1 uM, replicate 2
# [3] = 12 h, 10 µM, compound concentration 10 uM, replicate 1
# [4] = 12 h, 10 µM, compound concentration 10 uM, replicate 2
# [5] = 24 h, 1 µM, compound concentration 1 uM, replicate 1
# [6] = 24 h, 1 µM, compound concentration 1 uM, replicate 2
# [7] = 24 h, 10 µM, compound concentration 10 uM, replicate 1
# [8] = 24 h, 10 µM, compound concentration 10 uM, replicate 2
# [9] = 48 h, 1 µM, compound concentration 1 uM, replicate 1
# [10] = 48 h, 1 µM, compound concentration 1 uM, replicate 2
# [11] = 48 h, 10 µM, compound concentration 10 uM, replicate 1
# [12] = 48 h, 10 µM, compound concentration 10 uM, replicate 2
compound,measurement,setting,value
Cc1cnc(-c2cc(N3CCN(C(=O)CCS(C)(=O)=O)CC3)ncc2Cl)c(C)c1,Population Apoptotic (%),[1],36%
same,Population Fragmented Nuclei (%),[1],9%
same,Population Healthy Nuclei (%),[1],71%
same,Population Hoechst High Intensity Objects (%),[1],1%
same,Population Membrane Permeable-Phenotype (%),[1],0%
same,Population Mitochondria Different-Phenotype (%),[1],7%
same,Population Mitotic Cells (%),[1],63%
same,Population Normal (%),[1],98%
same,Population Pyknosed Nuclei (%),[1],19%
same,Population Tubulin-Different-Phenotype (%),[1],20%
same,Total Cell Count,[1],99
same,Population Apoptotic (%),[2],31%
same,Population Fragmented Nuclei (%),[2],22%
same,Population Healthy Nuclei (%),[2],36%
same,Population Hoechst High Intensity Objects (%),[2],9%
same,Population Membrane Permeable-Phenotype (%),[2],7%
same,Population Mitochondria Different-Phenotype (%),[2],10%
same,Population Mitotic Cells (%),[2],68%
same,Population Normal (%),[2],90%
same,Population Pyknosed Nuclei (%),[2],41%
same,Population Tubulin-Different-Phenotype (%),[2],50%
same,Total Cell Count,[2],85
same,Population Apoptotic (%),[3],40%
same,Population Fragmented Nuclei (%),[3],13%
same,Population Healthy Nuclei (%),[3],71%
same,Population Hoechst High Intensity Objects (%),[3],4%
same,Population Membrane Permeable-Phenotype (%),[3],1%
same,Population Mitochondria Different-Phenotype (%),[3],2%
same,Population Mitotic Cells (%),[3],60%
same,Population Normal (%),[3],95%
same,Population Pyknosed Nuclei (%),[3],14%
same,Population Tubulin-Different-Phenotype (%),[3],24%
same,Total Cell Count,[3],142
same,Population Apoptotic (%),[4],26%
same,Population Fragmented Nuclei (%),[4],21%
same,Population Healthy Nuclei (%),[4],63%
same,Population Hoechst High Intensity Objects (%),[4],1%
same,Population Mitotic Cells (%),[4],73%
same,Population Normal (%),[4],98%
same,Population Pyknosed Nuclei (%),[4],15%
same,Population Tubulin-Different-Phenotype (%),[4],37%
same,Total Cell Count,[4],121
same,Population Apoptotic (%),[5],54%
same,Population Fragmented Nuclei (%),[5],10%
same,Population Healthy Nuclei (%),[5],76%
same,Population Hoechst High Intensity Objects (%),[5],6%
same,Population Membrane Permeable-Phenotype (%),[5],2%
same,Population Mitochondria Different-Phenotype (%),[5],4%
same,Population Mitotic Cells (%),[5],45%
same,Population Normal (%),[5],93%
same,Population Pyknosed Nuclei (%),[5],12%
same,Population Tubulin-Different-Phenotype (%),[5],30%
same,Total Cell Count,[5],97
same,Population Apoptotic (%),[6],47%
same,Population Fragmented Nuclei (%),[6],35%
same,Population Healthy Nuclei (%),[6],38%
same,Population Hoechst High Intensity Objects (%),[6],10%
same,Population Membrane Permeable-Phenotype (%),[6],3%
same,Population Mitochondria Different-Phenotype (%),[6],0%
same,Population Mitotic Cells (%),[6],52%
same,Population Normal (%),[6],89%
same,Population Pyknosed Nuclei (%),[6],25%
same,Population Tubulin-Different-Phenotype (%),[6],61%
same,Total Cell Count,[6],91
same,Population Apoptotic (%),[7],46%
same,Population Fragmented Nuclei (%),[7],10%
same,Population Healthy Nuclei (%),[7],79%
same,Population Hoechst High Intensity Objects (%),[7],0%
same,Population Membrane Permeable-Phenotype (%),[7],2%
same,Population Mitochondria Different-Phenotype (%),[7],6%
same,Population Mitotic Cells (%),[7],53%
same,Population Normal (%),[7],99%
same,Population Pyknosed Nuclei (%),[7],9%
same,Population Tubulin-Different-Phenotype (%),[7],28%
same,Total Cell Count,[7],135
same,Population Apoptotic (%),[8],42%
same,Population Fragmented Nuclei (%),[8],19%
same,Population Healthy Nuclei (%),[8],67%
same,Population Hoechst High Intensity Objects (%),[8],4%
same,Population Mitochondria Different-Phenotype (%),[8],9%
same,Population Mitotic Cells (%),[8],57%
same,Population Normal (%),[8],95%
same,Population Pyknosed Nuclei (%),[8],12%
same,Population Tubulin-Different-Phenotype (%),[8],38%
same,Total Cell Count,[8],116
same,Population Apoptotic (%),[9],69%
same,Population Fragmented Nuclei (%),[9],19%
same,Population Healthy Nuclei (%),[9],58%
same,Population Hoechst High Intensity Objects (%),[9],2%
same,Population Membrane Permeable-Phenotype (%),[9],0%
same,Population Mitochondria Different-Phenotype (%),[9],1%
same,Population Mitotic Cells (%),[9],30%
same,Population Normal (%),[9],97%
same,Population Pyknosed Nuclei (%),[9],21%
same,Population Tubulin-Different-Phenotype (%),[9],33%
same,Total Cell Count,[9],109
same,Population Apoptotic (%),[10],36%
same,Population Fragmented Nuclei (%),[10],40%
same,Population Healthy Nuclei (%),[10],47%
same,Population Hoechst High Intensity Objects (%),[10],5%
same,Population Membrane Permeable-Phenotype (%),[10],12%
same,Population Mitochondria Different-Phenotype (%),[10],9%
same,Population Mitotic Cells (%),[10],63%
same,Population Normal (%),[10],94%
same,Population Pyknosed Nuclei (%),[10],12%
same,Population Tubulin-Different-Phenotype (%),[10],70%
same,Total Cell Count,[10],92
same,Population Apoptotic (%),[11],50%
same,Population Fragmented Nuclei (%),[11],21%
same,Population Healthy Nuclei (%),[11],69%
same,Population Hoechst High Intensity Objects (%),[11],2%
same,Population Membrane Permeable-Phenotype (%),[11],0%
same,Population Mitochondria Different-Phenotype (%),[11],7%
same,Population Mitotic Cells (%),[11],50%
same,Population Normal (%),[11],97%
same,Population Pyknosed Nuclei (%),[11],8%
same,Population Tubulin-Different-Phenotype (%),[11],33%
same,Total Cell Count,[11],141
same,Population Apoptotic (%),[12],75%
same,Population Fragmented Nuclei (%),[12],29%
same,Population Healthy Nuclei (%),[12],61%
same,Population Hoechst High Intensity Objects (%),[12],3%
same,Population Membrane Permeable-Phenotype (%),[12],2%
same,Population Mitochondria Different-Phenotype (%),[12],5%
same,Population Mitotic Cells (%),[12],25%
same,Population Normal (%),[12],96%
same,Population Pyknosed Nuclei (%),[12],9%
same,Total Cell Count,[12],131
